The values below come from ChEMBL document CHEMBL4316638, “Bioactive Meroterpenoids and Isocoumarins from the Mangrove-Derived Fungus Penicillium sp. TGM112” (J Nat Prod, 2019).

≈ marks a conversion by molar mass, not a printed value. Calls of active or inactive are those of the source. The rule behind the calls is not given here.

Assay [1] deals with RAW264.7. Kind of assay: Inhibition of LPS-induced nitric oxide production in mouse RAW264.7 cells preincubated for 30 mins followed by LPS-stimulation and measured after 24 hrs by Griess assay. The class given is functional, cell-based. In short, it runs like this:
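RAW264.7 macrophages seeded at 50 000 cells/well and grown 24 h, then exposed to compound for 30 min at 37 °C before LPS (100 ng/mL) co-incubation for 24 h. Nitrite in supernatant measured by Griess reagent (10 min mixing), absorbance 540 nm. Compounds from 10 mM DMSO stocks; final DMSO ≤0.1%. Dexamethasone positive control. Triplicate runs; IC50 calculated.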
(In general: Nitrite, measured by Griess reagent, commonly stands in for NO production.)

In assay [2] the test system is Helicoverpa armigera. Description: Insecticidal activity against Helicoverpa armigera hubner measured every other day for 8 days starting from 2 days post dosing. The format is functional, organism-based. In short, it runs like this:
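Neonate H. armigera larvae fed artificial diet dosed with serial dilutions of compound (1 mg/mL in DMSO) at 200, 100, 50, 25 and 12.5 μL/well in six-well plates; three groups of three larvae, 3 replicates per treatment. Held at 25 ± 1 °C, 80% relative humidity. Dead larvae counted on days 2, 4, 6, 8. DMSO negative, azadirachtin positive, plain diet blank controls.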

Assay [3] has as its system A549. Description: Cytotoxicity against human A549 cells measured after 7 days by MTT assay. The format is functional, cell-based. On the technique in general: Formazan colour is commonly taken as a measure of viable cells.
The test system of assay [4] is HeLa. Kind of assay: Cytotoxicity against human HeLa cells measured after 7 days by MTT assay. The class given is functional, cell-based.
Assay [5] has as its system HepG2. Kind of assay: Cytotoxicity against human HepG2 cells measured after 7 days by MTT assay. The class given is functional, cell-based.
In assay [6] the test system is Escherichia coli. Kind of assay: Antibacterial activity against Escherichia coli ATCC 25922 by microplate assay. The format is functional, organism-based.
In assay [7] the test system is Staphylococcus aureus. Kind of assay: Antibacterial activity against Staphylococcus aureus ATCC 25923 by microplate assay. The format is functional, organism-based.
For assay [8], the system named is Staphylococcus aureus. Description: Antibacterial activity against methicillin-resistant Staphylococcus aureus ATCC 33591 by microplate assay. The class given is functional, organism-based. The method, boiled down: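 MRSA (ATCC 33591) was one strain in a panel of six pathogenic bacteria: four general and two marine Vibrio. Assayed by the microplate method, with ciprofloxacin as positive control.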

Assay [9] concerns Bacillus cereus. Kind of assay: Antibacterial activity against Bacillus cereus ATCC 11778 by microplate assay. The format is functional, organism-based.
Assay [10] has as its system Vibrio parahaemolyticus. Kind of assay: Antibacterial activity against Vibrio parahaemolyticus ATCC 17802 by microplate assay. The format is functional, organism-based.
Assay [11] has as its system Vibrio alginolyticus. Kind of assay: Antibacterial activity against Vibrio alginolyticus ATCC 17749 by microplate assay. The format is functional, organism-based. The settings on record: NBRC 15630 = ATCC 17749.
The test system of assay [12] is Caenorhabditis elegans. Description: Insecticidal activity against Caenorhabditis elegans measured at 12 […]. The class given is functional, organism-based. In short, it runs like this:
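L1 C. elegans (30−40 worms/well) in S medium with E. coli OP50 and chloramphenicol, exposed to compound at 40, 20, 10, 5, 1 and 0 μg/mL diluted in filter-sterilized M-9; 3 replicates per treatment. Plates sealed, kept at 24 °C for 60 h in the dark; dead larvae counted at 12, 24, 36, 48, 60. M-9 negative control, levamisole 1 mg/mL positive control.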

As for `C[C@H](O)CCC[C@@H]1C[C@@H]2C[C@@H](O)CC(O)=C2C(=O)O1`, the inhibition entry in [1] is “inactive”. Also, in [2], the 50% inhibitory concentration (IC50) (in general, the concentration at which inhibition is half-maximal) stood at 200 µg/mL (≈ 740 µM). Further, the outcome in assay [3], in [4], in [5], in [6], in assay [7] and in assay [8] was inactive. In addition, the outcome in assay [9], in assay [10] and in assay [11] was inactive.
`C/C=C(\C)C(=O)O[C@H]1C[C@@H](OC(C)=O)[C@@]2(C(=O)OC)CO[C@H]3[C@@H](O)[C@@](C)([C@]45O[C@@]4(C)[C@H]4C[C@@H]5O[C@@H]5OC=C[C@@]54O)[C@H]4[C@]1(CO[C@]4(O)C(=O)OC)[C@@H]32` [AZADIRACTIN] had a half-inhibitory concentration (IC50) in assay [2] of 25 µg/mL (≈ 34.7 µM).
For the compound `C[C@@H](O)CCC[C@@H]1Cc2c(O)ccc(O)c2C(=O)O1`, in assay [1], the inhibition result was “inactive”. In assay [2], this compound registered an IC50 of 100 µg/mL (≈ 376 µM). Besides, the result in [3], in [4], in [5], in [6], in assay [7] and in assay [8] was inactive. Further, the result in assay [9], in [10] and in [11] was inactive.
As for `C=C1[C@]2(C)C(=O)[C@]3(O)[C@@H](C)OC(=O)[C@]13[C@@]1(C)CC[C@@]3(C=CC(=O)OC3(C)C)C(C)=C1[C@@H]2OC(C)=O`, in assay [1], the inhibition result is “inactive”. Besides, the outcome in assay [3], in assay [4], in [5], in assay [6], in [7] and in assay [8] was inactive. The result in [9], in assay [10] and in assay [11] was inactive.
As for `CC(=O)CCC[C@@H]1C[C@@H]2C[C@@H](O)CC(O)=C2C(=O)O1`, the inhibition result in assay [1] was “inactive”. This compound returned an IC50 in assay [2] of 200 µg/mL (≈ 745 µM). The outcome in assay [3], in assay [4], in [5], in assay [6], in [7] and in assay [8] was inactive. Moreover, the result in assay [9], in [10] and in assay [11] was inactive.
`C=C1[C@@]23C(=O)O[C@H](C)[C@]24O[C@@]2(C(=C)[C@]5(CCC(=O)OC5(C)C)C[C@@H](O)[C@]32C)[C@H](OC(C)=O)[C@@]1(C)OC4=O`: the inhibition entry in assay [1] is “inactive”. In addition, in [2], the 50% inhibitory concentration (IC50) is 50 µg/mL (≈ 96.8 µM). The outcome in assay [3], in assay [4], in assay [5], in assay [6], in assay [7] and in [8] was inactive. Further, the result in assay [9], in assay [10] and in assay [11] was inactive.
Take `CC(=O)CCC[C@@H]1Cc2cccc(O)c2C(=O)O1`: in assay [1], the inhibition entry was “inactive”. Besides, the outcome in assay [3], in [4], in [5], in [6], in assay [7] and in assay [8] was inactive. For the same compound, the result in assay [9], in assay [10] and in assay [11] was inactive.
`C[C@@H](O)CCC[C@H]1OC(=O)c2c(O)cccc2[C@@H]1O`: the inhibition entry in [1] is “inactive”. Further, in assay [2], inhibition was half-maximal at 100 µg/mL (≈ 376 µM) (IC50). Moreover, the result in assay [3], in assay [4], in assay [5], in assay [6], in assay [7] and in [8] was inactive. Also, the result in assay [9], in assay [10] and in [11] was inactive.
In the case of `COC(=O)CC[C@@H]1Cc2ccc(O)c(OC)c2C(=O)O1`, the inhibition entry in assay [1] is “inactive”. Moreover, the 50% inhibitory concentration (IC50) in [2] stood at 200 µg/mL (≈ 714 µM). Also, the outcome in assay [3], in assay [4], in assay [5], in assay [6], in assay [7] and in assay [8] was inactive. For the same compound, the outcome in assay [9], in [10] and in [11] was inactive.
Turning to `O=C1O[C@H](CCCO)Cc2cccc(O)c21`, in assay [1], the inhibition entry is “inactive”. Further, the result in [3], in assay [4], in assay [5], in assay [6], in assay [7] and in assay [8] was inactive. Also, the result in assay [9], in assay [10] and in [11] was inactive.
In the case of `COc1c(O)ccc2c1C(=O)O[C@H](CCCC(C)=O)C2`, in [1], the inhibition entry is “inactive”. Besides, the outcome in assay [3], in [4], in [5], in assay [6], in assay [7] and in assay [8] was inactive. Besides, the outcome in assay [9], in [10] and in [11] was inactive.
`COc1ccc2c(c1O)C(=O)O[C@H](CCCO)C2`: the inhibition result in assay [1] is “inactive”. The result in assay [3], in assay [4], in [5], in [6], in [7] and in [8] was inactive. Besides, the outcome in assay [9], in assay [10] and in [11] was inactive.
As to `CC(=O)OCCC[C@@H]1Cc2cccc(O)c2C(=O)O1`, the inhibition result in assay [1] was “inactive”. Further, the outcome in assay [3], in assay [4], in assay [5], in [6], in assay [7] and in [8] was inactive. Moreover, the result in assay [9], in assay [10] and in assay [11] was inactive.
With `C=C1[C@@]23C(=O)O[C@H](C)[C@@]2(O)C(=O)O[C@]1(C)[C@@H](OC(C)=O)C1=C(C)[C@]2(CCC(=O)OC2(C)C)CC[C@@]13C`, the inhibition entry in assay [1] was “inactive”. The compound also displayed an IC50 in assay [2] of 50 µg/mL (≈ 99.5 µM). Moreover, the result in [3], in assay [4], in assay [5], in assay [6], in assay [7] and in assay [8] was inactive. In addition, the outcome in [9], in assay [10] and in [11] was inactive.
In the case of `COc1c(O)ccc2c1C(=O)O[C@H](CCC[C@@H](C)O)C2`, in assay [1], the inhibition result is “inactive”. The outcome in assay [3], in assay [4], in assay [5], in [6], in [7] and in assay [8] was inactive. Besides, the result in assay [9], in assay [10] and in [11] was inactive.
In the case of `c1ccc([C@H]2CN3CCSC3=N2)cc1` [LEVAMISOLE], the EC50 (as a rule, the concentration that produces a half-maximal response) in assay [12] came out at 4.8 µg/mL (≈ 23.5 µM).
